The values below come from ChEMBL document CHEMBL4196247, “Coumarinolignoids and Taraxerane Triterpenoids from Sapium discolor and Their Inhibitory Potential on Microglial Nitric Oxide Production” (J Nat Prod, 2018).

Series [1] has as its system BV-2. Briefly: Antineuroinflammatory activity in mouse BV2 cells assessed as inhibition of LPS-induced nitric oxide production measured after 24 hrs by Griess assay. The format is functional, cell-based. The conditions noted are these: BV-2, 24 h. In a few lines:
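BV-2 microglia; minocycline served as the positive control, and IC50 values were reported.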
In general terms: Griess reagent forms a coloured azo dye with nitrite.

The subject of series [2] is BV-2. Briefly: Cytotoxicity against mouse BV2 cells assessed as reduction in cell viability at 1 to 100 uM after 24 hrs by MTT assay. The class given is cell-based. The conditions noted are these: bv-2, 24 h. In a few lines: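 BV-2 viability was read by MTT at 1, 10, 30 and 100 μM in parallel with the NO-release test, to exclude NO drops caused by lost viability.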
Background: Formazan colour is commonly taken as a measure of viable cells.

`COc1cc(/C=C/C(=O)O[C@H]2CC(=O)[C@]3(C)[C@H]4CC[C@]5(C)C(=CC[C@@]6(C(=O)O)CCC(C)(C)C[C@H]65)[C@]4(C)CC[C@H]3C2(C)C)ccc1O`: the 50% inhibitory concentration (IC50) (in general, the concentration needed to halve the response being measured) with BV-2 [1] was 15.3 µM. Besides, the Activity result with BV-2 [2] was “Non-Toxic”.

On to `CC1(COC(=O)/C=C/c2ccc(O)cc2)CC[C@]2(C(=O)O)CC=C3[C@]4(C)CC[C@H]5C(C)(C)C(=O)C=C[C@]5(C)[C@H]4CC[C@@]3(C)[C@@H]2C1` (stereo not given in full), for which the IC50 in the series on BV-2 [1] worked out at 2.7 µM. In addition, the Activity entry in the series with BV-2 [2] is “Non-Toxic”.

Consider `CC1(C)CC[C@]2(C(=O)O)CC=C3[C@]4(C)CC[C@H]5C(C)(C)[C@@H](O)CC(=O)[C@]5(C)[C@H]4CC[C@@]3(C)[C@@H]2C1`, for which the IC50 with BV-2 [1] was more than 50 µM. The Activity result in the series on BV-2 [2] was “Non-Toxic”.

For `CC(=O)O[C@H]1C[C@H](O)[C@]2(C)[C@H]3CC[C@]4(C)C(=CC[C@@]5(C(=O)O)CCC(C)(C)C[C@H]54)[C@]3(C)CC[C@H]2C1(C)C`, the IC50 with BV-2 [1] is more than 50 µM. In addition, the Activity result in the series on BV-2 [2] is “Non-Toxic”.

With `O=c1ccc2cc3c(cc2o1)O[C@H](c1ccc(O)c(O)c1)[C@@H](CO)O3`, the IC50 with BV-2 [1] came out at 13.8 µM. In addition, the Activity result with BV-2 [2] is “Non-Toxic”.

Turning to `CC1(C)CC[C@]2(C(=O)O)CC=C3[C@]4(C)CC[C@H]5C(C)(C)[C@@H](OC(=O)/C=C/c6ccc(O)cc6)CC(=O)[C@]5(C)[C@H]4CC[C@@]3(C)[C@@H]2C1`, in the series with BV-2 [1], the IC50 worked out at 14 µM. The Activity entry in the series with BV-2 [2] is “Non-Toxic”.

In the case of `CC1(C)CC[C@]2(C(=O)O)CC=C3[C@]4(C)CC[C@H]5C(C)(C)C(=O)CC[C@]5(C)[C@H]4CC[C@@]3(C)[C@@H]2C1`, the IC50 in the series on BV-2 [1] is more than 50 µM. The Activity entry in the series on BV-2 [2] is given as “Non-Toxic”.

Consider `O=c1ccc2cc3c(cc2o1)O[C@H](CO)[C@@H](c1ccc(O)c(O)c1)O3`, for which the 50% inhibitory concentration (IC50) with BV-2 [1] worked out at 5.8 µM. Further, the Activity result in the series with BV-2 [2] was “Non-Toxic”.

With `O=c1ccc2cc3c(cc2o1)O[C@@H](c1ccc(O)c(O)c1)[C@H](CO)O3`, the IC50 in the series with BV-2 [1] came to 7.2 µM. In the series with BV-2 [2], the Activity entry is “Non-Toxic”.

With `CC1(C)CC[C@]2(C(=O)O)CC=C3[C@]4(C)CC[C@H]5C(C)(C)[C@@H](OC(=O)/C=C/c6ccc(O)cc6)C[C@H](O)[C@]5(C)[C@H]4CC[C@@]3(C)[C@@H]2C1`, the 50% inhibitory concentration (IC50) in the series on BV-2 [1] amounted to 46.5 µM. In addition, the Activity result in the series with BV-2 [2] is reported as “Non-Toxic”.

On to `COc1c2c(cc3ccc(=O)oc13)O[C@@H](c1ccc(O)c(O)c1)[C@H](CO)O2`, for which the IC50 in the series on BV-2 [1] was determined as 4.2 µM. Further, in the series on BV-2 [2], the Activity entry is reported as “Non-Toxic”.

Turning to `O=c1ccc2cc3c(cc2o1)O[C@@H](CO)[C@H](c1ccc(O)c(O)c1)O3`, the IC50 in the series on BV-2 [1] was more than 50 µM. For the same molecule, the Activity result with BV-2 [2] is on record as “Non-Toxic”.

`COc1c2c(cc3ccc(=O)oc13)O[C@H](c1ccc(O)c(O)c1)[C@@H](CO)O2`: in the series with BV-2 [1], the IC50 is 11.8 µM. Also, in the series on BV-2 [2], the Activity result is recorded as “Non-Toxic”.

As to `CC1(COC(=O)/C=C\c2ccc(O)cc2)CC[C@]2(C(=O)O)CC=C3[C@]4(C)CC[C@H]5C(C)(C)C(=O)C=C[C@]5(C)[C@H]4CC[C@@]3(C)[C@@H]2C1` (stereo not given in full), the IC50 in the series with BV-2 [1] turned out to be 1.7 µM. In addition, the Activity entry in the series with BV-2 [2] was “Non-Toxic”.

As to `CC(=O)O[C@H]1CC(=O)[C@]2(C)[C@H]3CC[C@]4(C)C(=CC[C@@]5(C(=O)O)CCC(C)(C)C[C@H]54)[C@]3(C)CC[C@H]2C1(C)C`, the IC50 in the series with BV-2 [1] was more than 50 µM. Also, in the series on BV-2 [2], the Activity entry is “Non-Toxic”.

`CC(=O)O[C@H]1CC[C@]2(C)[C@H]3CC[C@]4(C)C(=CC[C@@]5(C(=O)O)CCC(C)(C)C[C@H]54)[C@]3(C)CC[C@H]2C1(C)C` [ACETYL ALEURITOLIC ACID]: in the series on BV-2 [1], the IC50 was more than 50 µM. Further, in the series on BV-2 [2], the Activity entry is recorded as “Non-Toxic”.

As for `CC1(C)CC[C@]2(C(=O)O)CC=C3[C@]4(C)CC[C@H]5C(C)(C)[C@@H](O)CC[C@]5(C)[C@H]4CC[C@@]3(C)[C@@H]2C1` [ALEURITOLIC ACID], the IC50 in the series on BV-2 [1] was more than 50 µM. Further, the Activity result in the series with BV-2 [2] was “Non-Toxic”.

Regarding `CN(C)c1ccc(O)c2c1C[C@H]1C[C@H]3[C@H](N(C)C)C(O)=C(C(N)=O)C(=O)[C@@]3(O)C(O)=C1C2=O` [MINOCYCLINE], the IC50 in the series on BV-2 [1] came to 4.9 µM.
